Laboratory results: ChEMBL document CHEMBL3856250, “Discovery of 6-Fluoro-5-(R)-(3-(S)-(8-fluoro-1-methyl-2,4-dioxo-1,2-dihydroquinazolin-3(4H)-yl)-2-methylphenyl)-2-(S)-(2-hydroxypropan-2-yl)-2,3,4,9-tetrahydro-1H-carbazole-8-carboxamide (BMS-986142): A Reversible Inhibitor of Bruton's Tyrosine Kinase (BTK) Conformationally Constrained by Two …” (J Med Chem, 2016)
Values belong to the compound of their own block, whether it stands above or below them. Activity calls are given as the source filed them. The calls are words filed in the database; no cut-off is given here.

Columns and labels:
[1] = target: T1, Tyrosine-protein kinase BTK (Homo sapiens, UniProt Q06187); assay: Inhibition of BTK in human whole blood assessed as suppression of BCR/anti-IgM/IgG-stimulated CD69 surface expression after 18 hrs with agitation by FITC-staining based FACS analysis; assay type: tissue-based
[2] = AUC in mouse at 10 mg/kg; assay type: ADME, organism-based; conditions: in vivo
[3] = target: T1, Tyrosine-protein kinase BTK
[4] = target: T1, Tyrosine-protein kinase BTK; assay: Inhibition of BTK in human Ramos-B cells assessed as suppression of BCR/anti-IgM-stimulated Ca2+ flux after 1 hr incubation in dark by FLIPR1 assay
[5] = species on record: Homo sapiens; assay: Selectivity ratio of IC50 for JAK2 (unknown origin) to IC50 for full length recombinant human His-tagged BTK expressed in baculovirus
[6] = Cmax in mouse at 10 mg/kg, iv or po; assay type: ADME, organism-based; conditions: in vivo
[7] = Drug metabolism in mouse assessed as metabolite 13c formation at 10 mg/kg, iv or po; assay type: ADME, organism-based; conditions: in vivo
[8] = Drug level in mouse treated with 3-Chloro-4-(R)-(3-(S)-(8-fluoro-1-methyl-2,4-dioxo-1,2-dihydroquinazolin-3(4H)-yl)-2-methylphenyl)-7-(2-hydroxypropan-2-yl)-9H-carbazole-1-carboxamide assessed as compound formation; assay type: ADME; conditions: in vivo
[9] = Drug level in rat treated with 3-Chloro-4-(R)-(3-(S)-(8-fluoro-1-methyl-2,4-dioxo-1,2-dihydroquinazolin-3(4H)-yl)-2-methylphenyl)-7-(2-hydroxypropan-2-yl)-9H-carbazole-1-carboxamide assessed as compound formation; assay type: ADME; conditions: in vivo
[10] = Drug level in dog treated with 3-Chloro-4-(R)-(3-(S)-(8-fluoro-1-methyl-2,4-dioxo-1,2-dihydroquinazolin-3(4H)-yl)-2-methylphenyl)-7-(2-hydroxypropan-2-yl)-9H-carbazole-1-carboxamide assessed as compound formation; assay type: ADME, Canis lupus familiaris; conditions: in vivo
[11] = Drug metabolism in mouse plasma assessed as compound-6 formation after 4 hrs by HPLC analysis; assay type: ADME, cell-free
Outline: (§1)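 Atropisomer distribution was followed in plasma from multiple species incubated at 37 °C over 4 h.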

[12] = Drug level in rat plasma treated with 4-(3-(S)-(8-Fluoro-1-methyl-2,4-dioxo-1,2-dihydroquinazolin-3(4H)-yl)-2-methylphenyl)7-(2-hydroxypropan-2-yl)-9H-carbazole-1-carboxamide after 1 hr by HPLC analysis; assay type: ADME; outline: as §1
[13] = Drug level in cynomolgus monkey plasma treated with 4-(3-(S)-(8-Fluoro-1-methyl-2,4-dioxo-1,2-dihydroquinazolin-3(4H)-yl)-2-methylphenyl)7-(2-hydroxypropan-2-yl)-9H-carbazole-1-carboxamide after 4 hrs by HPLC analysis; assay type: ADME, Macaca fascicularis; outline: as §1
[14] = Stability of the compound in methanol at 37 degC after 3 days; assay type: physicochemical; conditions: 72 h
[15] = Stability of the compound in methanol at 37 degC assessed as kinetic half life; assay type: physicochemical
[16] = AUC in mouse at 5 mg/kg; assay type: ADME, organism-based; conditions: in vivo
[17] = Drug metabolism in dog plasma assessed as compound-6 formation after 4 hrs by HPLC analysis; assay type: ADME, cell-free, Canis lupus familiaris; outline: as §1
[18] = Drug level in human plasma treated with 4-(3-(S)-(8-Fluoro-1-methyl-2,4-dioxo-1,2-dihydroquinazolin-3(4H)-yl)-2-methylphenyl)7-(2-hydroxypropan-2-yl)-9H-carbazole-1-carboxamide after 4 hrs by HPLC analysis; assay type: ADME; outline: as §1
[19] = Drug metabolism in rat plasma assessed as compound-6 formation after 4 hrs by HPLC analysis; assay type: ADME, cell-free; outline: as §1
[20] = Protein binding in human serum; assay type: ADME; conditions: read-out: PPB (converted)
[21] = Cmax in mouse at 5 mg/kg; assay type: ADME, organism-based; set-up: dose 5 mg/kg; conditions: in vivo
[22] = test system: Mus musculus; assay: Anti-autoimmune activity in lupus prone NZB/WF1 mouse model assessed as protection against glomerular nephritis at 10 mg/kg, po administered qd for 16 weeks; assay type: functional, organism-based
[23] = test system: Mus musculus; assay: Anti-autoimmune activity in lupus prone NZB/WF1 mouse model assessed as protection against tubulo-interstitial nephritis at 10 mg/kg, po administered qd for 16 weeks; assay type: functional, organism-based
[24] = test system: Mus musculus; assay: Anti-autoimmune activity in lupus prone NZB/WF1 mouse model assessed as protection against inflammatory infiltration at 10 mg/kg, po administered qd for 16 weeks; assay type: functional, organism-based
[25] = test system: Mus musculus; assay: Anti-autoimmune activity in lupus prone NZB/WF1 mouse model assessed as reduction in immune complex deposits at 10 mg/kg, po administered qd for 16 weeks; assay type: functional, organism-based
[26] = test system: Mus musculus; assay: Anti-autoimmune activity in lupus prone NZB/WF1 mouse model assessed as protection against glomerular nephritis at 30 mg/kg, po administered qd for 16 weeks; assay type: functional, organism-based
Outline: (§2)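 Female NZB/WF1 mice, 24 weeks old, were randomized (n = 12 per group) after baseline body weight, proteinuria and serum dsDNA titers were measured. They were dosed by oral gavage once daily for 16 weeks in 80:20 PEG400/water vehicle, with prednisolone 10 mg/kg as the comparator arm. Health was monitored routinely, and weight, proteinuria and anti-dsDNA titers were measured every 3 weeks.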

[27] = test system: Mus musculus; assay: Anti-autoimmune activity in lupus prone NZB/WF1 mouse model assessed as protection against inflammatory infiltration at 30 mg/kg, po administered qd for 16 weeks; assay type: functional, organism-based; outline: as §2
[28] = test system: Mus musculus; assay: Antiathritis activity in anticollagen antibody-induced arthritis BALB/c mouse model assessed as reduction in LPS-induced inflammation in right hind paws at 5 and 20 mg/kg, po qd followed by LPS addition on day 3 measured after 11 days relative to control; assay type: functional, organism-based
[29] = test system: Mus musculus; assay: Anti-autoimmune activity in lupus prone NZB/WF1 mouse model assessed as reduction in immune complex deposits at 30 mg/kg, po administered qd for 16 weeks; assay type: functional, organism-based; outline: as §2
[30] = test system: Mus musculus; assay: Anti-autoimmune activity in lupus prone NZB/WF1 mouse model assessed as protection from disease-related death at 30 mg/kg, po administered qd for 16 weeks; assay type: functional, organism-based; outline: as §2
[31] = species on record: Homo sapiens; assay: Inhibition of Na+ channel (unknown origin) at 10 uM at 4 Hz by patch clamp assay
[32] = test system: Mus musculus; assay: Anti-autoimmune activity in lupus prone NZB/WF1 mouse model assessed as inhibition of increase in severe proteinuria at 30 mg/kg, po administered qd for 16 weeks; assay type: functional, organism-based; outline: as §2
[33] = species on record: Homo sapiens; assay: Inhibition of Ca2+ channel (unknown origin) at 10 uM by patch clamp assay
[34] = test system: Mus musculus; assay: Anti-autoimmune activity in lupus prone NZB/WF1 mouse model assessed as protection against tubulo-interstitial nephritis at 30 mg/kg, po administered qd for 16 weeks; assay type: functional, organism-based; outline: as §2
[35] = species on record: Homo sapiens; assay: Inhibition of Na+ channel (unknown origin) at 10 uM at 1 Hz by patch clamp assay
[36] = test system: Mus musculus; assay: Antiathritis activity in anticollagen antibody-induced arthritis BALB/c mouse model assessed as reduction in LPS-induced bone resorption in right hind paws at 5 and 20 mg/kg, po qd followed by LPS addition on day 3 measured after 11 days relative to control; assay type: functional, organism-based
[37] = Stability of the compound in methanol at 37 degC after 5 days; assay type: physicochemical; conditions: 120 h
[38] = Stability in plasma (unknown origin) at 37 degC after 5 days; assay type: ADME, cell-free; conditions: 120 h
[39] = Clearance in mouse at 10 mg/kg, iv or po; assay type: ADME, organism-based; conditions: in vivo

T1 sequence (Q06187 whole entry): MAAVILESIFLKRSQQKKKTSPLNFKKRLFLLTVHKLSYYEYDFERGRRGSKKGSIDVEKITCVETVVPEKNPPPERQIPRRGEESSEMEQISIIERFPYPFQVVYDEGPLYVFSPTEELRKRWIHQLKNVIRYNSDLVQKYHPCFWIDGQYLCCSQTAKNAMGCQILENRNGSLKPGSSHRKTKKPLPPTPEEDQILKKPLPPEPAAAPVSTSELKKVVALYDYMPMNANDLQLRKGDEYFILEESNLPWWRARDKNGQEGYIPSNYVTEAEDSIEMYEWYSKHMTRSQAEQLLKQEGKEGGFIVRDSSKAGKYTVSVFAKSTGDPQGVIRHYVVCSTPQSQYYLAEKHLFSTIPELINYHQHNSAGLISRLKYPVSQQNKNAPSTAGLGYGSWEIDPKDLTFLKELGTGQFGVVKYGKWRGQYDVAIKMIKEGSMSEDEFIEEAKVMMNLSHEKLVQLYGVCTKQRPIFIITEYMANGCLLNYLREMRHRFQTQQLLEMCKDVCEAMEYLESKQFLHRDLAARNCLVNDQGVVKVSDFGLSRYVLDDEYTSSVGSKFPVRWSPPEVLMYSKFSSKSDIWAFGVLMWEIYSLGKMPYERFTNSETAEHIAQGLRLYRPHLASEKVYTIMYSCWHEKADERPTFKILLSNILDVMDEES

SMILES: Cc1c(-c2ccc(C(N)=O)c3[nH]c4c(c23)CC[C@H](C(C)(C)O)C4)cccc1-n1c(=O)c2cccc(F)c2n(C)c1=O
IC50 [1]: 380 nM
AUC [2]: 16 µM·h
IC50 [3]: 2.7 nM
IC50 [4]: 63 nM
Ratio IC50 [5]: 740
Cmax [6]: 3.6 µM

SMILES: C[C@]12C=CC(=O)C=C1CC[C@@H]1[C@@H]2[C@@H](O)C[C@@]2(C)[C@H]1CC[C@]2(O)C(=O)CO
Activity [22]: Active
Activity [23]: Active
Activity [24]: Active
Activity [25]: Active

SMILES: Cc1c(-c2c(F)cc(C(N)=O)c3[nH]c4c(c23)CC[C@@H](C(C)(C)O)C4)cccc1-n1c(=O)c2cccc(F)c2n(C)c1=O
IC50 [1]: 150 nM
IC50 [4]: 36 nM
Ratio IC50 [5]: 910

SMILES: Cc1c(-c2c(F)cc(C(N)=O)c3[nH]c4c(c23)CC[C@H](C(C)(C)O)C4)cccc1-n1c(=O)c2cccc(F)c2n(C)c1=O (atropisomer R)
Activity [26]: Active
Activity [27]: Active
Activity [28]: Active
Activity [29]: Active
Activity [30]: Active
inhibition [31]: 13%
inhibition [32]: Active
inhibition [33]: 40%
Ratio IC50 [5]: > 10000
Activity [34]: Active
inhibition [35]: 10%
Activity [36]: Active

SMILES: Cc1c(-c2ccc(C(N)=O)c3[nH]c4c(c23)CC[C@@H](C(C)(C)O)C4)cccc1-n1c(=O)c2cccc(F)c2n(C)c1=O
IC50 [3]: 11 nM
IC50 [4]: 190 nM
Ratio IC50 [5]: 180

SMILES: Cc1c(-c2ccc(C(N)=O)c3[nH]c4cc(C(C)(C)O)ccc4c23)cccc1-n1cnc2ccccc2c1=O
AUC [2]: 80 µM·h

More lines, now with the values ahead:

AUC [2]: 28 µM·h
Drug metabolism [7]: Metabolite_Detected
Cmax [6]: 5.5 µM
SMILES: Cc1c(-c2c(F)cc(C(N)=O)c3[nH]c4cc(C(C)(C)O)ccc4c23)cccc1-n1c(=O)c2cccc(F)c2n(C)c1=O

Drug metabolism [8]: Metabolite_Detected
Drug metabolism [9]: Metabolite_Detected
IC50 [3]: 1.6 nM
Drug metabolism [10]: Metabolite_Detected
SMILES: Cc1c(-c2c(Cl)cc(C(N)=O)c3[nH]c4cc(C(C)(C)O)ccc4c23)cccc1-n1c(=O)[nH]c2c(F)cccc2c1=O

Drug metabolism [11]: Metabolite_Notdetected
Drug uptake [12]: Active
Drug uptake [13]: Active
Stability [14]: Stable
half-life [15]: 1.15 h
AUC [16]: 25 µM·h
Drug metabolism [17]: Metabolite_Notdetected
Drug uptake [18]: Active
Drug metabolism [19]: Metabolite_Notdetected
fraction unbound [20]: < 0.01
Cmax [21]: 2.2 µM
SMILES: Cc1c(-c2ccc(C(N)=O)c3[nH]c4cc(C(C)(C)O)ccc4c23)cccc1-n1c(=O)c2cccc(F)c2n(C)c1=O

IC50 [1]: 240 nM
AUC [2]: 48 µM·h
IC50 [3]: 0.65 nM
IC50 [4]: 17 nM
Cmax [6]: 6.3 µM
SMILES: Cc1cc(C(N)=O)c2[nH]c3cc(C(C)(C)O)ccc3c2c1-c1cccc(-n2c(=O)c3cccc(F)c3n(C)c2=O)c1C

AUC [2]: 41 µM·h
Stability [37]: Stable
Cmax [6]: 4.7 µM
Stability [38]: Stable
SMILES: Cc1c(-c2c(Cl)cc(C(N)=O)c3[nH]c4cc(C(C)(C)O)ccc4c23)cccc1-n1c(=O)c2cccc(F)c2n(C)c1=O

IC50 [1]: 120 nM
AUC [2]: 0.31 µM·h
IC50 [4]: 6 nM
Ratio IC50 [5]: 7100
Cmax [6]: 0.12 µM
SMILES: Cc1c(-c2c(C#N)cc(C(N)=O)c3[nH]c4cc(C(C)(C)O)ccc4c23)cccc1-n1c(=O)c2cccc(F)c2n(C)c1=O

AUC [2]: 25 µM·h
Cmax [6]: 4.5 µM
CL [39]: 15%
SMILES: Cc1c(-c2c(Cl)cc(C(N)=O)c3[nH]c4c(c23)CC[C@H](C(C)(C)O)C4)cccc1-n1c(=O)c2cccc(F)c2n(C)c1=O

IC50 [1]: 460 nM
IC50 [3]: 2.6 nM
Stability [14]: Stable
SMILES: Cc1c(-c2ccc(C(N)=O)c3[nH]c4cc(C(C)(C)O)ccc4c23)cccc1-n1c(=O)c2ccccc2n(C)c1=O

IC50 [3]: 25 nM
IC50 [4]: 750 nM
SMILES: Cc1c(-c2c(F)cc(C(N)=O)c3[nH]c4c(c23)CC[C@H](C(C)(C)O)C4)cccc1-n1c(=O)c2cccc(F)c2n(C)c1=O [BMS-986142]
